The source of these data is ChEMBL document CHEMBL1156309, “Design and optimization of a substituted amino propanamide series of renin inhibitors for the treatment of hypertension” (Bioorg Med Chem Lett, 2010).

The target of data set [1] is T1, Renin (Homo sapiens, UniProt P00797).
T1 sequence (P00797 whole entry): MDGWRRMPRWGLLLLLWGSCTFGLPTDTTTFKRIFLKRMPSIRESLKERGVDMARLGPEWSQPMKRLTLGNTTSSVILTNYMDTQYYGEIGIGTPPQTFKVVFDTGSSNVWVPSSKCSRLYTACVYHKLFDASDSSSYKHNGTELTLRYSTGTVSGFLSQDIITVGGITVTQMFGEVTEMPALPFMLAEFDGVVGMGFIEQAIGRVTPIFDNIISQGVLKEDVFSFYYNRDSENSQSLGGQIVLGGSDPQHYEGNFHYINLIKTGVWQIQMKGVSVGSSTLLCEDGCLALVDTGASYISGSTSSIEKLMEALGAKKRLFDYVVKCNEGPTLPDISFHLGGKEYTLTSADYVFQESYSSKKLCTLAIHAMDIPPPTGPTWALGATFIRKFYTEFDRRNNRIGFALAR
As to the kind of experiment: Inhibition of human recombinant renin in PBS buffer at pH 7.4. In short, it runs like this: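 Recombinant human renin (3 pg/µL) in PBS with 1 mM EDTA, 0.1% BSA, pH 7.4, with human tetradecapeptide (1-14) substrate and hydroxyquinoline sulfate. Compounds diluted in DMSO; incubation 3 h at 37 °C. Angl accumulation measured; percent inhibition at each concentration, IC50 from curve fit. Average of at least two replicates.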

Data set [2] addresses T1, Renin. As to the kind of experiment: Inhibition of human recombinant renin in human citreated-plasma. In short, it runs like this: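 Pooled human citrate plasma supplemented with recombinant human renin (150 pg/mL final). Compounds in DMSO at various concentrations added to plasma mixed with trapping anti-Angl antibody (final antiserum dilution 1:50,000) in Tris/EDTA, pH 7.2; incubation 2 h at 37 °C. Angl accumulation read by immunoassay; IC50 from curve fit. Average of at least two replicates.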

A short description of data set [3]: Clearance in Beagle dog at 3 mg/kg, po and 1 mg/kg, iv. It is filed as ADME, organism-based, Canis lupus familiaris. The settings on record: in vivo.
Data set [4] is described as follows: Half life in Beagle dog at 3 mg/kg, po and 1 mg/kg, iv. It is filed as ADME, organism-based, Canis lupus familiaris. The settings on record: in vivo.
For another data set, the system named is Rattus norvegicus. As to the kind of experiment: Antihypertensive activity in telemetered double-transgenic rat assessed as decrease in blood pressure at 3 mg/kg, po after 2 days. It is filed as functional. The gist of the method: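 Telemetered double-transgenic rats (n = 8) dosed orally at 3 mpk. Blood pressure monitored by telemetry; maximum fall in mm Hg and duration of action recorded.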

The test system of the next data set is Canis familiaris. As to the kind of experiment: Antihypertensive activity in Beagle assessed as prolongation of CV intervals at 12 uM, iv after 2 days. It is filed as functional, Canis lupus familiaris. The gist of the method: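 Beagle dogs given compound intravenously up to 12 µM plasma exposure. QTc, PR and QRS intervals monitored for prolongation.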
The nature of data set [5]: Volume of distribution at steady state in Sprague-Dawley rat at 30 mg/kg, po and 5 mg/kg, iv. It is filed as ADME, organism-based. The settings on record: in vivo, read-out: Vdss.
A further data set concerns the target Cytochrome P450 3A4 (Homo sapiens, UniProt P08684). As to the kind of experiment: Inhibition of CYP3A4 after 30 mins. It is filed as ADME.
Data set [6] can be described thus: Half life in Sprague-Dawley rat at 30 mg/kg, po and 5 mg/kg, iv. It is filed as ADME, organism-based. The settings on record: in vivo.
Data set [7] can be described thus: Volume of distribution at steady state in Beagle dog at 3 mg/kg, po and 1 mg/kg, iv. It is filed as ADME, organism-based, Canis lupus familiaris. The settings on record: in vivo, read-out: Vdss.
Data set [8] can be described thus: Clearance in Sprague-Dawley rat at 30 mg/kg, po and 5 mg/kg, iv. It is filed as ADME, organism-based. The conditions noted are these: in vivo.
Data set [9] is described as follows: Oral bioavailability in Beagle dog at 3 mg/kg. It is filed as ADME, organism-based, Canis lupus familiaris. The conditions noted are these: in vivo.
Data set [10] can be described thus: AUC in Beagle dog at 3 mg/kg, po. The settings on record: plasma. Further details: dose 3 mg/kg, route oral. It is filed as ADME, organism-based, Canis lupus familiaris.
The nature of data set [11]: Oral bioavailability in Sprague-Dawley rat at 30 mg/kg. The settings on record: in vivo. It is filed as ADME, organism-based.
Data set [12] is described as follows: AUC in Sprague-Dawley rat at 30 mg/kg, po. It is filed as ADME, organism-based. Also noted: dose 30 mg/kg, route oral. The conditions noted are these: plasma.

Sequence of Cytochrome P450 3A4 (P08684 whole entry): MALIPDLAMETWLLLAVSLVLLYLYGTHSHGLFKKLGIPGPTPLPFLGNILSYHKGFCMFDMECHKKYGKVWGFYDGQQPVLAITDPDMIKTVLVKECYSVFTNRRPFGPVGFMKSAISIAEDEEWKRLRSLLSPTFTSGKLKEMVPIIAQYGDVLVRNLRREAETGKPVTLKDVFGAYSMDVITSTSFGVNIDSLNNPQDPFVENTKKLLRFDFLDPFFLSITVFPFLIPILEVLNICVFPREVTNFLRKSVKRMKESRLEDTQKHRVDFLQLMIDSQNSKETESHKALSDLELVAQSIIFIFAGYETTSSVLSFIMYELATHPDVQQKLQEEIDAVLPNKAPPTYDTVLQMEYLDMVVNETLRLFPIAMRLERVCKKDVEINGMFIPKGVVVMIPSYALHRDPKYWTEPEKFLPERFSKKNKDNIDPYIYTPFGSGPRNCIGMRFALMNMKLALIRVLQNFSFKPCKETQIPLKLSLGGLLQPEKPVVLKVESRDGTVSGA

Take `O=C(C(CNCc1ccccc1)Cc1ccc(CCCOc2c(F)ccc(F)c2Cl)cc1)N(Cc1cccc(Cl)c1Cl)C1CC1` (stereo unspecified): on Renin [1], the IC50 was 260 nM.

In the case of `CNCC(Cc1ccc(CCCOc2c(F)ccc(F)c2Cl)cc1)C(=O)N(Cc1cccc(Cl)c1Cl)C1CC1` (stereo unspecified), the values for the 50% inhibitory concentration (IC50) at Renin [2] and at Renin [1] were 350 nM and 1.9 nM, respectively.

Consider `CC(CN)(Cc1ccc(CCCOc2c(F)ccc(F)c2Cl)cc1)C(=O)N(Cc1cccc(Cl)c1Cl)C1CC1` (stereo unspecified), for which the IC50 at Renin [1] turned out to be 210 nM.

Regarding `Cc1cc(Cl)c(OCCCc2ccc(CC(CN)C(=O)N(Cc3cccc(Cl)c3Cl)C3CC3)cc2)c(Cl)c1` (stereo unspecified), the IC50 is 29 nM on Renin [2] and 0.4 nM on Renin [1].

In the case of `COCCc1ccc(Cl)c(CN(C(=O)C(CN)Cc2ccc(CCCOc3c(Cl)cc(C)cc3Cl)cc2)C2CC2)c1` (stereo unspecified), on Renin [1], the IC50 stood at 0.19 nM.

Take `Cc1cc(Cl)c(OCCCc2ccc(CC(CN)C(=O)N(Cc3cc(CCC#N)ccc3Cl)C3CC3)cc2)c(Cl)c1` (stereo unspecified): the IC50 at Renin [2] was 10 nM; on Renin [1], 0.27 nM.

For the molecule `Cc1cc(Cl)c(OCCCc2ccc(CC(CN)C(=O)N(Cc3cc(CCCO)ccc3Cl)C3CC3)cc2)c(Cl)c1` (stereo unspecified), the results for the IC50 at Renin [2] and at Renin [1] were 6.4 nM and 0.09 nM, respectively.

As to `NCCC(CC(=O)N(Cc1cccc(Cl)c1Cl)C1CC1)c1ccc(CCCOc2c(F)ccc(F)c2Cl)cc1` (stereo unspecified), the IC50 on Renin [1] was found to be 650 nM.

As for `COCCCc1ccc(Cl)c(CN(C(=O)[C@H](CN)Cc2ccc(CCCOc3c(Cl)cc(C)cc3Cl)cc2)C2CC2)c1`, the clearance in [3] is 16 mL/min/kg; in [8], 35 mL/min/kg. The half-life in data set [4] was 17 h; in data set [6] it was 6 h. The Activity with Rattus norvegicus was 27 mmHg; in the data set on Canis familiaris, less than 5%. Moreover, the Vd in [5] stood at 12 L/kg; in [7], 8.4 L/kg. For the same molecule, the results for the 50% inhibitory concentration (IC50) on Cytochrome P450 3A4, at Renin [2] and at Renin [1] were 130 nM, 2.4 nM and 0.09 nM, respectively. For the same molecule, the bioavailability is 32% in data set [9] and 41% in data set [11]. Besides, the results for the AUC in data set [10] and in data set [12] were 1.3 µM·h and 8.3 µM·h, respectively.

For the molecule `COCCOc1ccc(Cl)c(CN(C(=O)C(CN)Cc2ccc(CCCOc3c(Cl)cc(C)cc3Cl)cc2)C2CC2)c1` (stereo unspecified), the IC50 on Renin [1] stood at 0.21 nM.

On to `CC(=O)N(C)Cc1ccc(Cl)c(CN(C(=O)C(CN)Cc2ccc(CCCOc3c(Cl)cc(C)cc3Cl)cc2)C2CC2)c1` (stereo unspecified), for which the IC50 on Renin [2] is 250 nM; at Renin [1], 2.9 nM.

Consider `Cc1cc(Cl)c(OCCCc2ccc(CC(CN)C(=O)N(Cc3cc(CCCN(C)C)ccc3Cl)C3CC3)cc2)c(Cl)c1` (stereo unspecified), for which the values for the IC50 on Renin [2] and on Renin [1] were 103 nM and 1.5 nM, respectively.

For `COCCCc1cc(Cl)c(Cl)c(CN(C(=O)C(CN)Cc2ccc(CCCOc3c(Cl)cc(C)cc3Cl)cc2)C2CC2)c1` (stereo unspecified), the IC50 came to 31 nM on Renin [2] and 0.26 nM at Renin [1].

As for `Cc1cc(Cl)c(OCCCc2ccc(C[C@@H](CN)C(=O)N(Cc3cc(CCCC#N)ccc3Cl)C3CC3)cc2)c(Cl)c1`, the half-inhibitory concentration (IC50) on Renin [2] came to 4.6 nM; at Renin [1], 0.11 nM.

`COCCCc1cc(CN(C(=O)C(CN)Cc2ccc(CCCOc3c(Cl)cc(C)cc3Cl)cc2)C2CC2)c(Cl)cn1` (stereo unspecified): the IC50 came out at 2.2 nM at Renin [2] and 0.19 nM on Renin [1].

On to `COCCCc1cc(CN(C(=O)C(CN)Cc2ccc(CCCOc3c(Cl)cc(C)cc3Cl)cc2)C2CC2)c(Cl)c[n+]1[O-]` (stereo unspecified), for which the IC50 at Renin [2] was 1.8 nM; on Renin [1], 0.3 nM.

`COCCCc1cc(CN(C(=O)[C@@H](CN)Cc2ccc(CCCOc3c(Cl)cc(C)cc3Cl)cc2)C2CC2)cc(OCCOC)c1`: the clearance turned out to be 35 mL/min/kg in [3] and 13 mL/min/kg in [8]. The values for the half-life in [4] and in data set [6] were 7.5 h and 4 h, respectively. Also, the Activity with Rattus norvegicus stood at 35 mmHg. Also, the Vd in data set [5] was determined as 3.6 L/kg; in data set [7], 15 L/kg. This molecule displayed a 50% inhibitory concentration (IC50) against Cytochrome P450 3A4 of 1300 nM. In addition, the bioavailability in [9] was determined as 36%; in [11] it was 48%. Further, the AUC came to 0.7 µM·h in data set [10] and 27.5 µM·h in data set [12].

Take `NCC(Cc1ccc(CCCOc2c(F)ccc(F)c2Cl)cc1)C(=O)N(Cc1cccc(Cl)c1Cl)C1CC1` (racemic): the IC50 at Renin [2] was 21 nM; at Renin [1] it was 0.79 nM.

In the case of `COCCCc1ccc(Cl)c(CN(C(=O)C(CN)Cc2ccc(CCCOc3c(Cl)cc(C)cc3Cl)cc2)C2CC2)c1` (racemic), the values for the IC50 on Renin [2] and on Renin [1] were 5.8 nM and 0.26 nM, respectively.

By IC50 is commonly meant the concentration at which inhibition is half-maximal. The half-life is the time needed for the level to fall by half in the phase considered. Higher therefore signals slow decline. What is called bioavailability is the share of a dose that reaches the circulation, judged against a reference dose that is usually intravenous. One may read the AUC as the area under the concentration-time curve, a measure of exposure. Low values mean less exposure, high ones more exposure.
